In ChEMBL document CHEMBL3045116, “Synthesis and biological evaluation of 2-(5-substituted-1-((diethylamino)methyl)-2-oxoindolin-3-ylidene)-N-substituted-hydrazinecarbothioamides” (Med Chem Res, 2013):

Key:
[1] = test system: CCRF-CEM; experiment: Cytotoxicity against Homo sapiens (human) CEM cells assessed as growth inhibition after 72 hr by coulter counter analysis; type: functional, cell-based
How it was run: (§1)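 Cells in growth medium were allowed to proliferate with variable compound amounts at 37 °C in a humidified CO2 atmosphere. Incubation ran 48 h for L1210, 72 h for CEM and 96 h for HeLa. Cells were then counted with a Coulter counter.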

[2] = test system: Coxsackievirus B4; experiment: Antiviral activity against Human coxsackievirus B4 infected human HeLa cells assessed as reduction of virus-induced cytopathic effect after 3 days by colorimetric formazan-based MTS assay; type: functional, organism-based; details: Enterovirus B, 72 h
How it was run: (§2)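 Confluent cell monolayers were infected with 100 CCID50 of virus, and serial dilutions of compound were added at the time of infection.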

[3] = test system: Human alphaherpesvirus 1; experiment: Antiviral activity against acyclovir-resistant thymidine kinase negative Human herpesvirus 1 strain KOS infected human HEL cells assessed as reduction of virus-induced cytopathic effect after 3 days by colorimetric formazan-based MTS assay; type: functional, organism-based; details: Human alphaherpesvirus 1, KOS, 72 h; how it was run: as §2
[4] = test system: Klebsiella pneumoniae; experiment: Antibacterial activity against Klebsiella pneumoniae assessed as growth inhibition at 50 ug/ml by cup-plate method (reference value: 8 to 10 mm); type: functional; details: read-out: DIZ
[5] = (§3) Cytotoxicity against MDCK cells assessed as change in cellular morphology; type: cell-based, Canis lupus familiaris; details: dog, MDCK cells
How it was run: (§4)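 Uninfected cells were exposed to compound in parallel with the antiviral cultures. The read-out is the minimum cytotoxic concentration that causes a microscopically detectable alteration of normal cell morphology.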

[6] = test system: MDCK; experiment: as §3; type: cell-based, Canis lupus familiaris; details: dog, mdck; how it was run: as §4
[7] = test system: Escherichia coli; experiment: Antibacterial activity against Escherichia coli assessed as growth inhibition at 50 ug/ml by cup-plate method (reference value: 8 to 10 mm); type: functional; details: read-out: DIZ
[8] = test system: Human alphaherpesvirus 1; experiment: Antiviral activity against Human herpesvirus 1 strain KOS infected human HEL cells assessed as reduction of virus-induced cytopathic effect after 3 days by colorimetric formazan-based MTS assay; type: functional, organism-based; details: Human alphaherpesvirus 1, KOS, 72 h; how it was run: as §2
[9] = (§5) Cytotoxicity against Homo sapiens (human) HeLa cells assessed as change in cellular morphology; type: cell-based; details: HeLa cells; how it was run: as §4
[10] = test system: HeLa; experiment: as §5; type: cell-based; details: hela; how it was run: as §4
[11] = test system: Human respirovirus 3; experiment: Antiviral activity against Human parainfluenza virus 3 infected African green monkey Vero cells assessed as reduction of virus-induced cytopathic effect after 3 days by colorimetric formazan-based MTS assay; type: functional, organism-based; details: Human respirovirus 3, Vero, 72 h
How it was run: (§6)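 Cells grown to confluency in 96-well plates ([…], Vero for lines 9–10) were infected with 100 CCID50 of virus, and serial compound dilutions were added at infection. Plates were incubated at 37 °C for 3 days, until complete CPE appeared in untreated virus controls.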

[12] = test system: Punta Toro virus; experiment: Antiviral activity against Punta Toro virus infected in African green monkey Vero cells assessed as reduction of virus-induced cytopathic effect after 3 days by colorimetric formazan-based MTS assay; type: functional, organism-based; details: 72 h; how it was run: as §2
[13] = test system: Proteus vulgaris; experiment: Antibacterial activity against Proteus vulgaris assessed as growth inhibition at 50 ug/ml by cup-plate method (reference value: 8 to 10 mm); type: functional; details: read-out: DIZ
[14] = test system: Vaccinia virus; experiment: Antiviral activity against Vaccinia virus infected human HEL cells assessed as reduction of virus-induced cytopathic effect after 3 days by colorimetric formazan-based MTS assay; type: functional, organism-based; details: Orthopoxvirus vaccinia, 72 h; how it was run: as §2
[15] = test system: Aspergillus niger; experiment: Antifungal activity against Aspergillus niger assessed as growth inhibition at 50 ug/ml by cup-plate method (reference value: 8 to 10 mm); type: functional; details: read-out: DIZ
[16] = test system: Human alphaherpesvirus 2; experiment: Antiviral activity against Human herpesvirus 2 strain G infected human HEL cells assessed as reduction of virus-induced cytopathic effect after 3 days by colorimetric formazan-based MTS assay; type: functional, organism-based; details: Human alphaherpesvirus 2, strain G, 72 h; how it was run: as §2
[17] = Inhibition of beta lactamase assessed as increase in time taken for iodine decolorization relative to control; parameters: concentration or dose not given beside the values; details: concentration not given here
[18] = Inhibition of beta lactamase assessed as time for decolorization of iodine (reference value: 79.5 secs)
[19] = test system: Respiratory syncytial virus; experiment: Antiviral activity against Respiratory syncytial virus infected human HeLa cells assessed as reduction of virus-induced cytopathic effect after 3 days by colorimetric formazan-based MTS assay; type: functional, organism-based; details: 72 h; how it was run: as §2
[20] = test system: Feline infectious peritonitis virus; experiment: Antiviral activity against Feline Infectious peritonitis virus infected cat CRFK cells assessed as reduction of virus-induced cytopathic effect after 3 days by colorimetric formazan-based MTS assay; type: functional, organism-based; details: Alphacoronavirus 1, CRFK, 72 h; how it was run: as §2
[21] = test system: Mammalian orthoreovirus 1; experiment: Antiviral activity against Mammalian orthoreovirus 1 infected African green monkey Vero cells assessed as reduction of virus-induced cytopathic effect after 3 days by colorimetric formazan-based MTS assay; type: functional, organism-based; details: Mammalian orthoreovirus 1, Vero, 72 h; how it was run: as §6
[22] = test system: Influenza A virus; experiment: Antiviral activity against Unidentified Influenza A virus (H1N1) infected MDCK cells assessed as reduction of virus-induced cytopathic effect after 3 days by colorimetric formazan-based MTS assay; type: functional, organism-based; details: 72 h; how it was run: as §2
[23] = test system: Felid alphaherpesvirus 1; experiment: Antiviral activity against Felid herpesvirus 1 infected cat CRFK cells assessed as reduction of virus-induced cytopathic effect after 3 days by colorimetric formazan-based MTS assay; type: functional, organism-based; details: Felid alphaherpesvirus 1, CRFK, 72 h; how it was run: as §6
[24] = Cytotoxicity against Chlorocebus aethiops (African green monkey) Vero cells assessed as change in cellular morphology; type: cell-based; details: chlorocebus sabaeus
[25] = test system: Influenza A virus H3N2; experiment: Antiviral activity against Influenza A virus H3N2 infected MDCK cells assessed as reduction of virus-induced cytopathic effect after 3 days by colorimetric formazan-based MTS assay; type: functional, organism-based; details: 72 h; how it was run: as §2
[26] = test system: L1210; experiment: Cytotoxicity against Mus musculus (mouse) L1210 cells assessed as growth inhibition after 48 hr by coulter counter analysis; type: functional, cell-based; details: L1210, 48 h; how it was run: as §1
[27] = test system: Vesicular stomatitis virus; experiment: Antiviral activity against Vesicular stomatitis virus infected human HEL cells assessed as reduction of virus-induced cytopathic effect after 3 days by colorimetric formazan-based MTS assay; type: functional, organism-based; details: 72 h; how it was run: as §2
[28] = test system: Staphylococcus aureus; experiment: Antibacterial activity against Staphylococcus aureus assessed as growth inhibition at 50 ug/ml by cup-plate method (reference value: 8 to 10 mm); type: functional; details: read-out: DIZ
[29] = Cytotoxicity against Felis catus (cat) CRFK cells assessed as change in cellular morphology; type: cell-based; details: crfk; how it was run: as §4
[30] = test system: Candida albicans; experiment: Antifungal activity against Candida albicans assessed as growth inhibition at 50 ug/ml by cup-plate method (reference value: 8 to 10 mm); type: functional; details: read-out: DIZ
[31] = test system: Coxsackievirus B4; experiment: Antiviral activity against Human coxsackievirus B4 infected African green monkey Vero cells assessed as reduction of virus-induced cytopathic effect after 3 days by colorimetric formazan-based MTS assay; type: functional, organism-based; details: Enterovirus B, 72 h; how it was run: as §2
[32] = test system: Bacillus subtilis; experiment: Antibacterial activity against Bacillus subtilis assessed as growth inhibition at 50 ug/ml by cup-plate method (reference value: 8 to 10 mm); type: functional; details: read-out: DIZ
[33] = Cytotoxicity against Homo sapiens (human) HEL cells assessed as change in cellular morphology; type: cell-based
[34] = test system: Vesicular stomatitis virus; experiment: Antiviral activity against Vesicular stomatitis virus infected human HeLa cells assessed as reduction of virus-induced cytopathic effect after 3 days by colorimetric formazan-based MTS assay; type: functional, organism-based; details: 72 h; how it was run: as §2
[35] = test system: Influenza B virus; experiment: Antiviral activity against Influenza B virus infected in MDCK cells assessed as reduction of virus-induced cytopathic effect after 3 days by colorimetric formazan-based MTS assay; type: functional, organism-based; details: 72 h; how it was run: as §2
[36] = test system: Salmonella typhi; experiment: Antibacterial activity against Salmonella enterica subsp. enterica serovar Typhi assessed as growth inhibition at 50 ug/ml by cup-plate method (reference value: 8 to 10 mm); type: functional; details: read-out: DIZ
[37] = test system: Respirovirus muris; experiment: Antiviral activity against Sendai virus infected African green monkey Vero cells assessed as reduction of virus-induced cytopathic effect after 3 days by colorimetric formazan-based MTS assay; type: functional, organism-based; details: 72 h

SMILES | IC50 [1] | EC50 [2] | EC50 [3] | zone of inhibition at 50 µg/mL [4] | MCC [5] | CC50 [6] | zone of inhibition at 50 µg/mL [7] | EC50 [8] | MCC [9] | CC50 [10] | EC50 [11] | EC50 [12] | zone of inhibition at 50 µg/mL [13] | EC50 [14] | zone of inhibition at 50 µg/mL [15] | EC50 [16] | inhibition [17] | TIME [18] | EC50 [19] | EC50 [20] | further results
CCN(CC)CN1C(=O)/C(=N/NC(=S)Nc2ccc(Cl)cc2)c2ccccc21 | 10 µM | > 4 µM | ≥ 20 µM | 11 mm | 800 nM | 0.4 µM | 21 mm | 15 µM | ≥ 4 µM | 9.8 µM | > 4 µM | > 4 µM | 11 mm | ≥ 20 µM | 11 mm | 15 µM | 38.7% | 0.036 h | > 4 µM | > 0.8 µM | EC50 [21]: > 4 µM; EC50 [22]: > 0.16 µM; EC50 [23]: > 0.8 µM; MCC [24]: 20 µM; EC50 [25]: > 0.16 µM; IC50 [26]: 11 µM; EC50 [27]: > 20 µM; zone of inhibition at 50 µg/mL [28]: 11 mm; CC50 [29]: 4 µM; zone of inhibition at 50 µg/mL [30]: 11 mm; EC50 [31]: > 4 µM; zone of inhibition at 50 µg/mL [32]: 21 mm; MCC [33]: 100 µM; EC50 [34]: > 4 µM; EC50 [35]: > 0.16 µM; zone of inhibition at 50 µg/mL [36]: 11 mm; EC50 [37]: > 4 µM
CCN(CC)CN1C(=O)/C(=N/NC(=S)Nc2ccc(C)cc2)c2cc(Cl)ccc21 | 4.6 µM | > 4 µM | > 20 µM | 11 mm | 4000 nM | 11.3 µM | 21 mm | > 20 µM | ≥ 4 µM | > 100 µM | > 4 µM | > 4 µM | 11 mm | > 20 µM | 11 mm | > 20 µM | 34.1% | 0.0335 h | > 4 µM | > 4 µM | EC50 [21]: > 4 µM; EC50 [22]: > 0.8 µM; EC50 [23]: > 4 µM; MCC [24]: ≥ 4 µM; EC50 [25]: > 0.8 µM; IC50 [26]: 9.5 µM; EC50 [27]: > 20 µM; zone of inhibition at 50 µg/mL [28]: 11 mm; CC50 [29]: 17.5 µM; zone of inhibition at 50 µg/mL [30]: 11 mm; EC50 [31]: > 4 µM; zone of inhibition at 50 µg/mL [32]: 11 mm; MCC [33]: 100 µM; EC50 [34]: > 4 µM; EC50 [35]: > 0.8 µM; zone of inhibition at 50 µg/mL [36]: 11 mm; EC50 [37]: > 4 µM
